Results reported in ChEMBL document CHEMBL5344415, “Synthesis and Characterization of Phenylalanine Amides Active against Mycobacterium abscessus and Other Mycobacteria” (J Med Chem, 2023).
pEC50: −log10 of the molar value. In brackets after ≈: the same amount, converted by molar mass.

How the values were obtained:
[1] = system: Mycolicibacterium smegmatis; assay: Antibacterial activity against Mycobacterium smegmatis mc2 155 expressing tomato RFP assessed as bacterial growth inhibition incubated for 3 days in 7H9 medium by RFP fluorescence based broth microdilution method; type: functional; conditions: mc2 155, 72 h, time 3 day
Procedure, shortened: (§1)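 Broth microdilution in 7H9 with 10 % ADS and 0.05 % Tween 80. Twofold nine-point dilution series. Inoculum 5 x 10⁵ cells/mL taken from a mid-log preculture. Incubation at 37 °C, 3 days for M. smegmatis and M. abscessus, 5 days for M. intracellulare. Read-out by RFP fluorescence (ex 544/em 590 nm). Controls were 1 % DMSO and 100 μM amikacin. MIC₉₀ from duplicates, averaged.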

[2] = system: Mycobacterium tuberculosis; assay: Antibacterial activity against Mycobacterium tuberculosis H37Rv ATCC 27294 assessed as bacterial growth inhibition incubated for 7 days in 7H9 medium by optical density based microplate reader analysis; type: functional; conditions: H37Rv ATCC 27294, 168 h, time 7 day
Procedure, shortened: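 Compounds serially diluted in flat-bottom 96-well plates. Mid-log culture mixed in to a final OD₆₀₀ of 0.05. Sealed plates incubated in humidified boxes at 37 °C for 7 days with shaking at 80 rpm. Turbidity read at 600 nm. MIC₉₀ taken from dose–response curves. Two biological replicates, averaged.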

[3] = system: Mycobacteroides abscessus; assay: Antibacterial activity against Mycobacterium abscessus ATCC 19977 expressing tomato RFP assessed as bacterial growth inhibition incubated for 3 days in 7H9 medium by RFP fluorescence based broth microdilution method; type: functional; conditions: ATCC 19977, 72 h, time 3 day; procedure, shortened: as §1
[4] = system: Mycobacteroides abscessus; assay: Antibacterial activity against Mycobacterium abscessus ATCC 19977 expressing tomato RFP assessed as bacterial growth inhibition incubated for 3 days in MHII medium by RFP fluorescence based broth microdilution method; type: functional; conditions: ATCC 19977, 72 h, time 3 day
Procedure, shortened: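 Broth microdilution in MHII broth with 0.05 % Tween 80, against the RFP-expressing strain. Twofold nine-point dilution series. Inoculum 5 x 10⁵ cells/mL from a mid-log preculture. Incubated 3 days at 37 °C. Read-out by RFP fluorescence (ex 544/em 590 nm). Controls were 1 % DMSO and 100 μM amikacin. MIC₉₀ from duplicates, averaged.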

[5] = system: Mycobacterium intracellulare; assay: Antibacterial activity against Mycobacterium intracellulare ATCC 35761 expressing tomato RFP assessed as bacterial growth inhibition incubated for 5 days in 7H9 medium by RFP fluorescence based broth microdilution method; type: functional; conditions: ATCC 35761, 120 h, time 5 day; procedure, shortened: as §1
[6] = system: Mycobacteroides abscessus; assay: Antibacterial activity against Mycobacterium abscessus Bamboo harboring inactive clarithromycin-sensitive erm41 C28 sequevar assessed as bacterial growth inhibition incubated for 3 days in 7H9 medium by optical density based method; type: functional; conditions: 72 h, time 3 day
[7] = system: Mycobacteroides abscessus; assay: Antibacterial activity against Mycobacterium abscessus ATCC 19977 expressing tomato RFP infected in human THP-1 cells assessed as bacterial growth inhibition incubated for 4 days in RPMI medium by RFP fluorescence based assay; type: functional; conditions: ATCC 19977, 96 h, time 4 day
Procedure, shortened: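 RFP M. abscessus washed, moved into RPMI, filtered through 5 µm and opsonised with 10 % human serum for 30 min. THP-1 cells infected at MOI 5:1 with PMA 40 ng/mL for 4 h at 37 °C, then washed. Infected cells (1x10⁵/well) given a ten-point twofold series. Incubated 4 days at 37 °C, 5 % CO₂. Cells PFA-fixed and DAPI-stained. RFP quantified by imaging. Controls were DMSO and 1.5 µM bedaquiline. Duplicate.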

A-375 = assay: Cytotoxicity against human A-375 cells assessed as reduction in cell viability incubated for 72 hrs by SRB assay; type: toxicity, cell-based
HT-29 = assay: Cytotoxicity against human HT-29 cells assessed as reduction in cell viability incubated for 72 hrs by SRB assay; type: toxicity, cell-based
MCF7 = assay: Cytotoxicity against human MCF7 cells assessed as reduction in cell viability incubated for 72 hrs by SRB assay; type: toxicity, cell-based
A2780 = assay: Cytotoxicity against human A2780 cells assessed as reduction in cell viability incubated for 72 hrs by SRB assay; type: toxicity, cell-based
[8] = Cytotoxicity against mouse NIH3T3 cells assessed as reduction in cell viability incubated for 72 hrs by SRB assay; type: toxicity, cell-based; conditions: mouse, NIH3T3 cells
HeLa = assay: Cytotoxicity against human HeLa cells assessed as reduction in cell viability incubated for 72 hrs by SRB assay; type: toxicity, cell-based
[9] = Kinetic solubility of compound in PBS at 0.78 to 500 uM measured immediately by nephelometric method; type: physicochemical; conditions: buffer, dose 0.78-500 µM
Procedure, shortened: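 DMSO stocks prediluted in DMSO, then diluted 1:50 into PBS (2 % DMSO final) and read immediately by nephelometry at 0.78–500 μM; blank-corrected data fitted by segmental regression; quadruplicates from one stock.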

SMILES	MIC90 [1] [µM]	MIC90 [2] [µM]	MIC90 [3] [µM]	MIC90 [4] [µM]	MIC90 [5] [µM]	MIC50 [6] [µM]	MIC90 [6] [µM]	MIC50 [7] [µM]	MIC90 [7] [µM]	pEC50 (A-375)	pEC50 (HT-29)	pEC50 (MCF7)	pEC50 (A2780)	EC50 at 72 h [8] [µM]	pEC50 (HeLa)	Kinetic_solubility [9] [µM]
O=C(N[C@H](Cc1ccsc1)C(=O)Nc1ccccc1N1CCOCC1)c1ccccc1F	1.56 (≈ 0.708 µg/mL)	3.13 (≈ 1.42 µg/mL)	12.5 (≈ 5.67 µg/mL)	12.5 (≈ 5.67 µg/mL)	0.78 (≈ 0.354 µg/mL)	1.9 (≈ 0.862 µg/mL)	7 (≈ 3.17 µg/mL)	6.25 (≈ 2.83 µg/mL)	25 (≈ 11.3 µg/mL)	< 4.52	< 4.52	< 4.52	< 4.52	> 30	< 4.52	31
O=C(N[C@H](Cc1ccsc1)C(=O)Nc1ccccc1N1CCOCC1)c1cccs1	1.56 (≈ 0.689 µg/mL)	3.13 (≈ 1.38 µg/mL)	12.5 (≈ 5.52 µg/mL)	12.5 (≈ 5.52 µg/mL)	1.56 (≈ 0.689 µg/mL)	2.3 (≈ 1.02 µg/mL)	7 (≈ 3.09 µg/mL)	12.5 (≈ 5.52 µg/mL)	50 (≈ 22.1 µg/mL)	< 4.52	< 4.52	< 4.52	< 4.52	> 30	< 4.52	30
O=C(N[C@H](Cc1ccccc1)C(=O)Nc1cc(F)ccc1N1CC[S+]([O-])CC1)c1ccccc1F	1.56 (≈ 0.776 µg/mL)	0.78 (≈ 0.388 µg/mL)	3.31 (≈ 1.65 µg/mL)	3.13 (≈ 1.56 µg/mL)	0.2 (≈ 0.0995 µg/mL)	0.52 (≈ 0.259 µg/mL)	2 (≈ 0.995 µg/mL)	0.39 (≈ 0.194 µg/mL)	12.5 (≈ 6.22 µg/mL)	< 4.52	< 4.52	< 4.52	< 4.52	> 30	< 4.52	184
O=C(N[C@H](Cc1ccc(O)cc1)C(=O)Nc1cc(F)ccc1N1CCSCC1)c1cccs1	12.5 (≈ 6.07 µg/mL)	0.78 (≈ 0.379 µg/mL)	12.5 (≈ 6.07 µg/mL)		0.1 (≈ 0.0486 µg/mL)	1.6 (≈ 0.777 µg/mL)	15 (≈ 7.28 µg/mL)	12.5 (≈ 6.07 µg/mL)	50 (≈ 24.3 µg/mL)	< 4.52	< 4.52	< 4.52	< 4.52	> 30	< 4.52	78
O=C(N[C@H](Cc1ccsc1)C(=O)Nc1ccccc1N1CC[S+]([O-])CC1)c1cccs1	3.13 (≈ 1.48 µg/mL)	6.25 (≈ 2.96 µg/mL)	6.25 (≈ 2.96 µg/mL)	12.5 (≈ 5.92 µg/mL)	0.2 (≈ 0.0947 µg/mL)	3.4 (≈ 1.61 µg/mL)	15 (≈ 7.1 µg/mL)	12.5 (≈ 5.92 µg/mL)	100 (≈ 47.4 µg/mL)	< 4.52	< 4.52	< 4.52	< 4.52	> 30	< 4.52	74
O=C(N[C@H](Cc1ccc(O)cc1)C(=O)Nc1cc(F)ccc1N1CCS(=O)(=O)CC1)c1cccs1	6.25 (≈ 3.24 µg/mL)	0.78 (≈ 0.404 µg/mL)	6.25 (≈ 3.24 µg/mL)	3.13 (≈ 1.62 µg/mL)	0.05 (≈ 0.0259 µg/mL)	0.4 (≈ 0.207 µg/mL)	9 (≈ 4.66 µg/mL)	6.25 (≈ 3.24 µg/mL)	25 (≈ 12.9 µg/mL)	< 4.52	4.53	< 4.52	4.53	> 30	< 4.52	170
O=C(N[C@H](Cc1cccs1)C(=O)Nc1ccccc1N1CC[S+]([O-])CC1)c1cccs1	3.13 (≈ 1.48 µg/mL)	3.13 (≈ 1.48 µg/mL)	12.5 (≈ 5.92 µg/mL)	12.5 (≈ 5.92 µg/mL)	0.2 (≈ 0.0947 µg/mL)	1.3 (≈ 0.616 µg/mL)	5.8 (≈ 2.75 µg/mL)	12.5 (≈ 5.92 µg/mL)	100 (≈ 47.4 µg/mL)	< 4.52	< 4.52	< 4.52	< 4.52	> 30	< 4.52	60
O=C(N[C@H](Cc1ccc(O)cc1)C(=O)Nc1cc(F)ccc1N1CCSCC1)c1ccccc1F	6.25 (≈ 3.11 µg/mL)	1.56 (≈ 0.776 µg/mL)		50 (≈ 24.9 µg/mL)	0.2 (≈ 0.0995 µg/mL)	1.7 (≈ 0.846 µg/mL)	15 (≈ 7.46 µg/mL)	6.25 (≈ 3.11 µg/mL)	25 (≈ 12.4 µg/mL)	< 4.52	< 4.52	< 4.52	< 4.52	> 30	< 4.52	58
